# Source: PubChem BioAssay (The Scripps Research Institute Molecular Screening Center)
# Sampled rows, rich in hits. Any-hit rate of the full collection: about 3.5%.
# rCAG binder – binds r(CAG) RNA repeats; inhibition, % at 3 µM; 1.3% of 370,000 active; r(CAG) RNA repeat, TO-PRO-1 dye displacement fluorescence;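 active = inhibition above the plate cutoff, the mean of all test compounds on that plate plus 3 SD, cut at about 35% in these data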;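 also: 0% = DMSO alone and 100% = 100 µM mitoxantrone as full dye displacement; higher means more dye released from RNA so lower well fluorescence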
# ABHD4 inh – inhibitors of mouse ABHD4 | Q8VD66 | purified mABHD4, FP-Rh probe fluorescence polarization | inhibition, % at 8.92 µM | 0.54% of 370,000 active | AID 720543;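 active = inhibition exceeding the mean over every tested compound plus 3 SD, cut at about 30% in these data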;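 also: 0% = plate median of compound wells and 100% = S159A mutant with DMSO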
# Target sequence (Q8VD66 whole entry, looked up): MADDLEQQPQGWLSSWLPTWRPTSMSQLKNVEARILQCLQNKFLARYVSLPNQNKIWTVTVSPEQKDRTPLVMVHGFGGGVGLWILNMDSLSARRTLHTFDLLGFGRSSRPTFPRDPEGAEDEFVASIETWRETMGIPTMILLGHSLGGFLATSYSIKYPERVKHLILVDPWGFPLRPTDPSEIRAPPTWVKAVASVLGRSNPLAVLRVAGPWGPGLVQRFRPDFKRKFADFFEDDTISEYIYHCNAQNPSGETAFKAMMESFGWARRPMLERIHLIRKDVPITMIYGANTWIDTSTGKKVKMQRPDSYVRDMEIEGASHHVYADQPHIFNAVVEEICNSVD
#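 Assay system: mouse ABHD4 enzyme, wild type / Also added: fluorescent activity-based probe FP-Rh / Doses: single nominal dose of 8.92 µM, 0.89% DMSO final / Timing: 45 min compound pre-incubation plus 60 min probe step, 25 °C / Signal: FP readout, ex 525 nm / em 598 nm / Control set: S159A mutant/DMSO as 100%, compound-well median as 0%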
# TCR-CD3 inh – human TCR-CD3 binding inhibition; inhibition, % at 9.4 µM; 0.37% of 360,000 active; TAMRA-labeled TCR probe fluorescence, biochemical; in the data active = inhibition above about 19%;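 also: recombinant mutant TCR 2C K166C tagged with TAMRA read by polarization; 0% = receptor in buffer alone and 100% = receptor with positive control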
# SIAE inh – inhibitors of human sialic acid acetylesterase SIAE; inhibition, % at 9.66 µM; Q9HAT2; 0.69% of 370,000 active; SIAE FP-Rh probe binding, fluorescence polarization;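 active = inhibition above a cutoff: mean of compounds within the control limits plus 3 SD of those, cut at about 17% in these data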;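 also: 0% = plate median of compound wells and 100% = probe without SIAE protein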
# PRMT1 FP inh – inhibitors of human PRMT1; Q99873; recombinant PRMT1, activity-based probe fluorescence polarization; inhibition, % at 2.79 µM; 1.3% of 370,000 active; AID 652257;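 active = inhibition above about 21% made by adding two undisclosed values, limit read from the data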
# HTRA1 inh – HTRA1 (human) protease inhibition | 0.5% of 340,000 active | AID 504803 | recombinant HTRA1, FP-rhodamine activity-based probe, fluorescence polarization | inhibition, % at 5.96 µM | Q92743; in the data active = inhibition above about 36%;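 also: 0% = enzyme with DMSO and 100% = wells lacking enzyme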
# rCAG bind conf – r(CAG) RNA repeat binding, confirmation | shares compounds with rCAG binder | TO-PRO-1 dye displacement fluorescence | inhibition, % at 3 µM | 70% of 4,300 active | AID 652065;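 active = inhibition above a per-plate cutoff, the mean inhibition of sample wells plus 3 SD, cut at about 35% in these data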;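 also: loss of TO-PRO-1 fluorescence as compound displaces dye from 1x1 AA loop RNA; 0% = DMSO only wells and 100% = 100 µM mitoxantrone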
# DNA CAG counter – counter-screen for rCAG RNA binders: DNA CAG dye complex inhibitors; d(CAG) DNA oligo TO-PRO-1 dye displacement, fluorescence; 94% of 4,300 active; shares compounds with rCAG binder; inhibition, % at 3 µM; AID 652068;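 active = inhibition above its plate's cutoff, the mean test-well inhibition plus 3 SD, cut at about 4.8% in these data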;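 also: 0% = DNA dye mix with DMSO and 100% = 100 µM mitoxantrone; hits displace the dye from DNA and so lower well fluorescence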
# Numbers without * were called inactive; . = not tested or not shown.
SMILES,rCAG binder,ABHD4 inh,TCR-CD3 inh,SIAE inh,PRMT1 FP inh,HTRA1 inh,rCAG bind conf,DNA CAG counter
Brc1ccc(CSc2nnc(SCc3ccccc3)s2)cc1,3,0,.,-1,3,.,.,.
O=C(c1ccccc1I)N1CCC(Oc2cccnc2)CC1,-1,1,.,-5,-1,.,.,.
C/C(=N/NC(=O)c1sc(NS(=O)(=O)c2ccccc2)nc1C)c1ccccc1,58*,4,9,1,2,0,35,7.1*
CN(C)c1ccc(/C=C/C(=O)c2ccccc2)cc1[N+](=O)[O-],-1,-5,-4,-5,-2,1,.,.
COc1ccc(-n2nc(C(=O)NCC(=O)NCCC3=CCCCC3)c3ccccc3c2=O)cc1OC,36*,-4,-1,0,4,-6,5,7.3*
COc1ccc(Cl)cc1-n1c(=S)sc2c(=O)[nH]c(SCC(=O)NCC3CCCO3)nc21 (stereo unspecified),41*,4,4,8,2,-3,31,6.6*
CN(C)c1ccc(C(=O)c2ccccc2C(=O)O)c(O)c1,0,7,5,4,-2,0,.,.
CC(C)CNc1cc(Cl)c(S(=O)(=O)NCC(C)C)cc1C(=O)O,37*,6,-6,-1,4,-8,19,1
O=C(Cn1cc2c(n1)CCCC2)NCc1cccnc1,1,4,3,0,-6,2,.,.
O=S(=O)(Nc1ccc(S(=O)(=O)N2CCCCC2)cc1)c1ccc(Br)s1,60*,-2,3,1,-2,-8,60*,16*
C=CCN1C(=O)[C@@H](CC(=O)N2CCN(C(=O)C3CC3)CC2)[C@]2(C(=O)OCC)CCCCC/C=C/12,4,-1,.,-2,2,.,.,.
Cc1cc(C)c(C)c(S(=O)(=O)Nc2cccc(S(=O)(=O)Nc3ccccc3C(=O)O)c2)c1C,78*,-27,-3,-13,0,-41,73*,38*
COc1ccc2nc(N3C(=O)C(O)=C(C(=O)c4ccco4)C3c3ccccc3OC)sc2c1 (stereo unspecified),39*,-17,4,-6,0,-10,57*,21*
Cc1cc(-c2n[nH]c(=S)n2N=Cc2cccc(Oc3ccccc3)c2)n[nH]1,46*,3,.,4,14,.,31,7.9*
Cc1ccc2[nH]c(C(=O)O)c(NC(=O)CN3CCN(c4cccc(C)c4C)CC3)c2c1,65*,21,1,8,-1,1,69*,28*
CC1(c2nnnn2Cc2ccccc2)CN(S(C)(=O)=O)CC(=O)N1Cc1cccs1 (stereo unspecified),2,-1,.,5,-5,.,.,.
COc1ccc(/C=C2\C(=O)NC(=S)N2C(=O)c2ccc(C)cc2)cc1,58*,-29,-10,-55,6,-69,76*,35*
O=C(C1CCCN1S(=O)(=O)c1cccs1)N1CCc2ccccc2C1 (stereo unspecified),3,0,.,-2,8,.,.,.
O=S(=O)(c1ccc(F)cc1)N1CCC(c2nc3ccccc3o2)CC1,1,2,.,4,-1,.,.,.
CC(C)n1nnnc1C1(C)CCCCC(=O)N1Cc1cccc(C(F)(F)F)c1 (stereo unspecified),1,-7,.,0,-1,.,.,.
CCCCC(=O)Nc1nc(C)c(-c2csc(Nc3cc(Cl)ccc3OC)n2)s1,45*,0,-6,6,2,-11,23,13*
COc1ccc(-c2noc(-c3ccc4c(c3)OCO4)n2)cc1,4,-2,-3,-1,0,-2,.,.
Cc1nn(-c2ccccc2)c(Cl)c1/C=N/NC(=O)c1ccccc1NS(=O)(=O)c1cccs1,76*,0,-2,-2,1,-4,80*,45*
